Laboratory results reported in ChEMBL document CHEMBL1125138, “1,3-Dialkyl-3-acyltriazenes, a novel class of antineoplastic alkylating agents” (J Med Chem, 1990).

How the values were obtained:
[1] = test system: A498; test: Evaluated for the inhibitory concentration required to cause growth inhibition of A498Rem- renal cell line using the MTT Cytotoxicity Assay; format: functional, cell-based; conditions: Homo sapiens
Procedure, shortened: (§1)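 MTT microculture tetrazolium growth assay on human cell lines and normal fibroblasts. Cells seeded at 1000 cells/well, with compound added 24 h after plating. Cultures then incubated a further 6 days at 37 °C before MTT read-out of growth versus untreated cells.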

[2] = test system: A-427; test: Evaluated for the inhibitory concentration required to cause growth inhibition of A427Mer- cell line of lung using the MTT Cytotoxicity Assay; format: functional, cell-based; conditions: Homo sapiens; procedure, shortened: as §1
[3] = test system: A704; test: Evaluated for the inhibitory concentration required to cause growth inhibition of A704Rem- renal cell line using the MTT Cytotoxicity Assay; format: functional, cell-based; conditions: Homo sapiens; procedure, shortened: as §1
[4] = test system: A673; test: Evaluated for the inhibitory concentration required to cause growth inhibition of A673Mer+ sarcoma cell line using the MTT Cytotoxicity Assay; format: functional, cell-based; conditions: Homo sapiens; procedure, shortened: as §1
[5] = test system: CCD 19Lu; test: Evaluated for the inhibitory concentration required to cause growth inhibition of CCD-19Lu fibroblasts cell line using the MTT Cytotoxicity Assay; format: functional, cell-based; conditions: Homo sapiens; procedure, shortened: as §1
[6] = test system: DOD-1; test: Evaluated for the inhibitory concentration required to cause growth inhibition of DOD-1 breast cell line using the MTT Cytotoxicity Assay; format: functional, cell-based; conditions: Homo sapiens; procedure, shortened: as §1
[7] = test system: NCI-H460; test: Evaluated for the inhibitory concentration required to cause growth inhibition of H460 cell line of lung using the Microculture Tetrazolium (MTT) Cytotoxicity Assay; format: functional, cell-based; conditions: Homo sapiens; procedure, shortened: as §1
[8] = test system: NCI-H358; test: Evaluated for the inhibitory concentration required to cause growth inhibition of H358M cell line of lung using the Microculture Tetrazolium (MTT) Cytotoxicity Assay; format: functional, cell-based; conditions: Homo sapiens; procedure, shortened: as §1
[9] = test system: NCI-H125; test: Evaluated for the inhibitory concentration required to cause growth inhibition of H125 cell line of lung using the Microculture Tetrazolium (MTT) Cytotoxicity Assay; format: functional, cell-based; conditions: Homo sapiens; procedure, shortened: as §1
[10] = test system: NCI-H322M; test: Evaluated for the inhibitory concentration required to cause growth inhibition of H322M cell line of lung using the Microculture Tetrazolium (MTT) Cytotoxicity Assay; format: functional, cell-based; conditions: Homo sapiens; procedure, shortened: as §1
[11] = test system: NCI-H23; test: Evaluated for the inhibitory concentration required to cause growth inhibition of H23 cell line of lung using the Microculture Tetrazolium (MTT) Cytotoxicity Assay; format: functional, cell-based; conditions: Homo sapiens; procedure, shortened: as §1
[12] = test system: LOX IMVI; test: Evaluated for the inhibitory concentration required to cause growth inhibition of LOX melanoma cell line using the MTT Cytotoxicity Assay; format: functional, cell-based; conditions: Homo sapiens; procedure, shortened: as §1
[13] = test system: MCF7; test: Evaluated for the inhibitory concentration required to cause growth inhibition of MCF-7 breast cell line using the MTT Cytotoxicity Assay; format: functional, cell-based; conditions: Homo sapiens; procedure, shortened: as §1
[14] = test system: MAR BEL fibroblasts cell line; test: Evaluated for the inhibitory concentration required to cause growth inhibition of MAR BEL fibroblasts cell line using the MTT Cytotoxicity Assay; format: functional, cell-based; conditions: Homo sapiens; procedure, shortened: as §1
[15] = test system: NCI/ADR-RES; test: Evaluated for the inhibitory concentration required to cause growth inhibition of MCF-7ADR breast cell line using the MTT Cytotoxicity Assay; format: functional, cell-based; conditions: Homo sapiens; procedure, shortened: as §1
[16] = test system: Malme-3M; test: Evaluated for the inhibitory concentration required to cause growth inhibition of MALME-3M melanoma cell line using the MTT Cytotoxicity Assay; format: functional, cell-based; conditions: Homo sapiens; procedure, shortened: as §1
[17] = test system: OVCAR-4; test: Evaluated for the inhibitory concentration required to cause growth inhibition of OVCAR-4 ovarian cell line using the MTT Cytotoxicity Assay; format: functional, cell-based; conditions: Homo sapiens; procedure, shortened: as §1
[18] = test system: OVCAR-3; test: Evaluated for the inhibitory concentration required to cause growth inhibition of OVCAR-3 ovarian cell line using the MTT Cytotoxicity Assay; format: functional, cell-based; conditions: Homo sapiens; procedure, shortened: as §1
[19] = test system: HOS-TE85; test: Evaluated for the inhibitory concentration required to cause growth inhibition of TE85Mer+ sarcoma cell line using the MTT Cytotoxicity Assay; format: functional, cell-based; conditions: Homo sapiens; procedure, shortened: as §1
[20] = test system: TE-671; test: Evaluated for the inhibitory concentration required to cause growth inhibition of TE-671 cell line of central nervous system (CNS)using the MTT Cytotoxicity Assay; format: functional, cell-based; conditions: Homo sapiens; procedure, shortened: as §1
[21] = test system: WiDr; test: Evaluated for the inhibitory concentration required to cause growth inhibition of WiDR colon cell line using the MTT Cytotoxicity Assay; format: functional, cell-based; conditions: Homo sapiens
Procedure, shortened: (§2)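 MTT cell-growth assay in human cell lines: cells harvested and seeded at 1000 cells/well in 96-well plates. Compound added after 24 h, then cultures incubated a further 6 days at 37 °C. Growth measured with and without agent.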

[22] = test system: U-251; test: Evaluated for the inhibitory concentration required to cause growth inhibition of U251 cell line of central nervous system (CNS) using the MTT Cytotoxicity Assay; format: functional, cell-based; conditions: Homo sapiens; procedure, shortened: as §2
[23] = test system: RPMI-7951; test: Evaluated for the inhibitory concentration required to cause growth inhibition of RPMI7951 melanoma cell line using the MTT Cytotoxicity Assay; format: functional, cell-based; conditions: Homo sapiens; procedure, shortened: as §1
[24] = test system: SK-MEL-5; test: Evaluated for the inhibitory concentration required to cause growth inhibition of SK-MEL-5 melanoma cell line using the MTT Cytotoxicity Assay; format: functional, cell-based; conditions: Homo sapiens; procedure, shortened: as §1
[25] = test system: A549; test: Evaluated for the inhibitory concentration required to cause growth inhibition of A549Rem- cell line of lung using the MTT Cytotoxicity Assay; format: functional, cell-based; conditions: Homo sapiens; procedure, shortened: as §1
[26] = test system: NCI-H522 (Homo sapiens); test: Evaluated for the inhibitory concentration required to cause growth inhibition of H522 cell line of lung using the Microculture Tetrazolium (MTT) Cytotoxicity Assay
[27] = test system: A 172; test: Evaluated for the inhibitory concentration required to cause growth inhibition of A172Mer- cell line of central nervous system (CNS) using the MTT Cytotoxicity Assay; format: functional, cell-based; conditions: Homo sapiens; procedure, shortened: as §1
[28] = test system: L1210; test: Evaluated for the antineoplastic activity against L1210 leukemia tumor […] after administering intra peritoneally at a dose of 30 mg/kg; format: functional, Mus musculus
Procedure, shortened: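 Mice bearing L1210 leukemia dosed intraperitoneally once daily for 5 successive days (five injections). Activity reported as % T/C at each dose. Performed under the NCI Developmental Therapeutics Program.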

[29] = Evaluated for the antineoplastic activity against M5 sarcoma tumor xenograft in nude mice after administering Intra peritoneally at 4-day interval at a dose of 15 mg/kg; format: functional, Mus musculus
Procedure, shortened: (§3)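 M5 sarcoma-bearing mice given four intraperitoneal injections at 4-day intervals. Activity reported as % T/C per dose. Performed under the NCI Developmental Therapeutics Program.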

[30] = Evaluated for the antineoplastic activity against M5 sarcoma tumor xenograft in nude mice after administering Intra peritoneally at 4-day interval at a dose of 60 mg/kg; format: functional, Mus musculus; procedure, shortened: as §3
[31] = Evaluated for the antineoplastic activity against M5 sarcoma tumor xenograft in nude mice after administering Intra peritoneally at 4-day interval at a dose of 7.5 mg/kg; format: functional, Mus musculus; procedure, shortened: as §3
[32] = Evaluated for the antineoplastic activity against M5 sarcoma tumor xenograft in nude mice after administering Intra peritoneally at 4-day interval at a dose of 30 mg/kg; format: functional, Mus musculus; procedure, shortened: as §3
[33] = test system: L1210; test: Evaluated for the antineoplastic activity against L1210 leukemia tumor […] after administering intra peritoneally at a dose of 15 mg/kg; format: functional, Mus musculus
[34] = Evaluated for the antineoplastic activity against amelanotic melanoma tumor xenograft in nude mice after injecting intraperitoneally at a dose of 120 mg/kg; format: functional, Mus musculus; conditions: route intraperitoneal
[35] = Evaluated for the antineoplastic activity against amelanotic melanoma tumor xenograft in nude mice after injecting intraperitoneally at a dose of 30 mg/kg; format: functional, Mus musculus; conditions: route intraperitoneal
[36] = Evaluated for the antineoplastic activity against amelanotic melanoma tumor xenograft in nude mice after injecting intraperitoneally at a dose of 60 mg/kg; format: functional, Mus musculus; conditions: route intraperitoneal

Row | Structure (SMILES) | IC50 [1] [µM] | IC50 [2] [µM] | IC50 [3] [µM] | IC50 [4] [µM] | IC50 [5] [µM] | IC50 [6] [µM] | IC50 [7] [µM] | IC50 [8] [µM] | IC50 [9] [µM] | IC50 [10] [µM] | IC50 [11] [µM] | IC50 [12] [µM] | IC50 [13] [µM] | IC50 [14] [µM] | IC50 [15] [µM] | IC50 [16] [µM] | IC50 [17] [µM] | IC50 [18] [µM] | IC50 [19] [µM] | IC50 [20] [µM] | further results
1 | C/N=N\N(C)C(C)=O | 48 | 11 | 55 | 65 | 77 | 60 | 75 | 100 | 53 | 55 | 42 | 30 | 37 | 80 | 40 | 25 | 45 | 55 | 40 | 7 | IC50 [21]: 40 µM; IC50 [22]: 42 µM; IC50 [23]: 60 µM; IC50 [24]: 37 µM; IC50 [25]: 55 µM; IC50 [26]: 30 µM
2 | CCOC(=O)N(C)/N=N\C | 35 | 7 | 55 | 75 | 62 | 44 | 65 | 80 | 44 | 42 | 20 | 22 | 27 | 75 | 34 | 22 | 40 | 60 | 37 | 48 | IC50 [27]: 20 µM; T/C [28]: 142%; T/C [29]: 140%; T/C [30]: 168%; T/C [31]: 131%; T/C [32]: 158%; T/C [33]: 133%; IC50 [21]: 45 µM; IC50 [22]: 28 µM; T/C [34]: 191%; T/C [35]: 132%; T/C [36]: 147%; IC50 [23]: 35 µM; IC50 [24]: 20 µM; IC50 [25]: 45 µM; IC50 [26]: 18 µM
